Assays:
Rattus norvegicus [1] = experiment: Total bilirubin level in Sprague-Dawley rat serum at 100 mg/kg, po; assay type: functional
Outline: (§1)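 Male Sprague–Dawley rats (180-200 g), 5 per group, dosed orally once daily for 5 successive days. Twenty-four hours after the last dose, each rat received a single oral dose of 50% CCl4 in corn oil (2.5 ml/kg). Comparison groups were corn oil alone and CCl4 alone. Two days later, blood was taken from the orbital plexus, and serum was separated by centrifugation at 3000 rpm for 15 min for the assays.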

Rattus norvegicus [2] = experiment: Gamma-glutamyl transferase activity in Sprague-Dawley rat serum at 100 mg/kg, po; assay type: functional; outline: as §1
Rattus norvegicus [3] = experiment: Albumin level in Sprague-Dawley rat serum at 100 mg/kg, po; assay type: functional; outline: as §1
Rattus norvegicus [4] = experiment: Alanine aminotransferase activity in Sprague-Dawley rat serum at 100 mg/kg, po; assay type: functional; outline: as §1
Rattus norvegicus [5] = experiment: Cholesterol level in Sprague-Dawley rat serum at 100 mg/kg, po; assay type: functional; outline: as §1
Rattus norvegicus [6] = experiment: Triglyceride level in Sprague-Dawley rat serum at 100 mg/kg, po; assay type: functional; outline: as §1
Rattus norvegicus [7] = experiment: Glucose level in Sprague-Dawley rat serum at 100 mg/kg, po; assay type: functional; outline: as §1
Rattus norvegicus [8] = experiment: Total protein level in Sprague-Dawley rat serum at 100 mg/kg, po; assay type: functional; outline: as §1
Rattus norvegicus [9] = experiment: Aspartate aminotransferase activity in Sprague-Dawley rat serum at 100 mg/kg, po; assay type: functional; outline: as §1
Rattus norvegicus [10] = experiment: Aspartate aminotransferase activity in Sprague-Dawley rat serum at 25 mg/kg, po; assay type: functional, organism-based; design: dose 25 mg/kg; outline: as §1
Rattus norvegicus [11] = experiment: Glucose level in Sprague-Dawley rat serum at 25 mg/kg, po; assay type: functional, organism-based; design: dose 25 mg/kg; outline: as §1
Rattus norvegicus [12] = experiment: Triglyceride level in Sprague-Dawley rat serum at 25 mg/kg, po; assay type: functional, organism-based; design: dose 25 mg/kg; outline: as §1
Rattus norvegicus [13] = experiment: Total bilirubin level in Sprague-Dawley rat serum at 25 mg/kg, po; assay type: functional, organism-based; design: dose 25 mg/kg; outline: as §1
Rattus norvegicus [14] = experiment: Total protein level in Sprague-Dawley rat serum at 25 mg/kg, po; assay type: functional, organism-based; design: dose 25 mg/kg; outline: as §1
Rattus norvegicus [15] = experiment: Gamma-glutamyl transferase activity in Sprague-Dawley rat serum at 25 mg/kg, po; assay type: functional, organism-based; design: dose 25 mg/kg; outline: as §1
Rattus norvegicus [16] = experiment: Albumin level in Sprague-Dawley rat serum at 25 mg/kg, po; assay type: functional, organism-based; design: dose 25 mg/kg; outline: as §1
Rattus norvegicus [17] = experiment: Cholesterol level in Sprague-Dawley rat serum at 25 mg/kg, po; assay type: functional, organism-based; design: dose 25 mg/kg; outline: as §1
Rattus norvegicus [18] = experiment: Alanine aminotransferase activity in Sprague-Dawley rat serum at 25 mg/kg, po; assay type: functional, organism-based; design: dose 25 mg/kg; outline: as §1

COc1cc(-c2cc(=O)c3c(O)cc(OC4O[C@H](CO)[C@@H](O)[C@@H]4OC4OC[C@@H](O)[C@H](O)[C@H]4O)cc3o2)ccc1O (some centres not stated)
Activity (Rattus norvegicus [1]): 0.33 mg/dL | Activity (Rattus norvegicus [2]): 12.03 U/L | Activity (Rattus norvegicus [3]): 3.07 g/dL | Activity (Rattus norvegicus [4]): 68.43 U/L | Activity (Rattus norvegicus [5]): 88.34 mg/dL | Activity (Rattus norvegicus [6]): 177.22 mg/dL | Activity (Rattus norvegicus [7]): 163.36 mg/dL | Activity (Rattus norvegicus [8]): 5.67 g/dL | Activity (Rattus norvegicus [9]): 61.64 U/L

COc1cc(-c2cc(=O)c3c(O)cc(O)cc3o2)ccc1O [CHRYSOERIOL]
Activity (Rattus norvegicus [1]): 0.33 mg/dL | Activity (Rattus norvegicus [2]): 12.05 U/L | Activity (Rattus norvegicus [3]): 3.05 g/dL | Activity (Rattus norvegicus [4]): 69.42 U/L | Activity (Rattus norvegicus [5]): 88.37 mg/dL | Activity (Rattus norvegicus [6]): 176.21 mg/dL | Activity (Rattus norvegicus [7]): 165.36 mg/dL | Activity (Rattus norvegicus [8]): 5.61 g/dL | Activity (Rattus norvegicus [9]): 62.65 U/L

SILYMARIN
Activity (Rattus norvegicus [10]): 56.6 U/L | Activity (Rattus norvegicus [11]): 141 mg/dL | Activity (Rattus norvegicus [12]): 171 mg/dL | Activity (Rattus norvegicus [13]): 0.38 mg/dL | Activity (Rattus norvegicus [14]): 6.1 g/dL | Activity (Rattus norvegicus [15]): 10.5 U/L | Activity (Rattus norvegicus [16]): 3.1 g/dL | Activity (Rattus norvegicus [17]): 80.9 mg/dL | Activity (Rattus norvegicus [18]): 65.2 U/L
